# EBV gp42 block – inhibitors of Epstein-Barr virus glycoprotein 42; Q1HVG2; Fluorescence polarization binding assay, mP read-out; inhibition, % (tested at 21.74 µM); 220,000 tested, 0.42% active; AID 1085; in the data active = inhibition above about 50%
# RBBP9 inh – human RBBP9 hydrolase inhibition. O75884. recombinant RBBP9, FP-Rh probe fluorescence polarization. inhibition, % at 7.94 µM. 220,000 tested, 0.2% active;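 active = inhibition above the campaign mean of all tested compounds plus 3 SD, cut at about 14% in these data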;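 also: plate controls were DMSO wells with RBBP9 for no effect and wells lacking RBBP9 protein for full effect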
#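 Controls: DMSO-treated enzyme wells and wells lacking RBBP9 | Material: RBBP9 protein | Technique: Fluorescence polarization | Replication: Single well per compound, no replicates | Buffer or medium: Tris-NaCl-Pluronic buffer, pH 8.0 | Timing: 30 min compound preincubation, 45 min probe labeling, 25 °C | Read-out basis: Percent inhibition from mP, scaled between DMSO and no-protein wells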
# p47phox inh – inhibitors of human p47phox binding; 220,000 tested, 0.53% active; P14598; AID 1274; inhibition, % at 24.7 µM; p47phox/p22phox peptide binding, fluorescence polarization, 2 h;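 also: 0% = p47phox with labelled peptide and 100% = labelled peptide alone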
# Target sequence (P14598 whole entry, looked up): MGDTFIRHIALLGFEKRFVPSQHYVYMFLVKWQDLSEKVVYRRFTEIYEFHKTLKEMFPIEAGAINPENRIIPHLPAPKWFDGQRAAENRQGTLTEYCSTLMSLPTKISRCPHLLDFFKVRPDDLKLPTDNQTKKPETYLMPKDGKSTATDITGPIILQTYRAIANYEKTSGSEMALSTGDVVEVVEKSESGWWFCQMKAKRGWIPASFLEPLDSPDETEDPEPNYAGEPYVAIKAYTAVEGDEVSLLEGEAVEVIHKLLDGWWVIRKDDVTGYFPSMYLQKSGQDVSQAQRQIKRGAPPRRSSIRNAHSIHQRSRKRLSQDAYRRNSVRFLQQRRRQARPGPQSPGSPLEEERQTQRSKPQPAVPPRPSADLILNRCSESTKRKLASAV
# 14-3-3 Bad inh – disrupts binding of bovine 14-3-3 zeta to phospho-Bad peptide; TR-FRET 14-3-3zeta/Dy647-pBad peptide displacement, 1 h; inhibition, % at 21.7 µM; 220,000 tested, 0.71% active; AID 781;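 active = inhibition above about 70%, limit read from the data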;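 also: 0% = full 14-3-3 plus peptide FRET controls and 100% = background without 14-3-3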
# WT yeast gro inh – growth inhibition of WT yeast, mitochondrial fusion screen; AID 1362; mitochondrial fusion phenotypic screen, WT strain; 190,000 tested, 2.1% active; inhibition, % at 10 µM; in the data active = inhibition above about 58%; tested in S. cerevisiae
# eIF4E 4G PPI – blocks eIF4E binding to eIF4G; P63073+Q04637; TR-FRET eIF4E-eIF4GI(517-606) binding, 2 h; inhibition, % at 21.7 µM; 220,000 tested, 0.37% active;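 also: 0% = full FRET control wells and 100% = background wells lacking eIF4GI fragment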
# Active calls of the source: *; . = not tested or not shown. Only some compounds are listed: those with a hit (about 3.7% of all), similar ones and a draw of the others.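 The calls were made as follows, unless noted: active = inhibition above about 30% (limit read from the data); inactive = the rest.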
SMILES,EBV gp42 block,RBBP9 inh,p47phox inh,14-3-3 Bad inh,WT yeast gro inh,eIF4E 4G PPI
O=c1c2ccccc2c(C=Nc2ccc(O)cc2)c(O)n1Cc1ccccc1,-17.9,-1.3,-82.1,2.1,.,34.0*
O=C(O)c1cc2c(N3CCC(Cc4ccccc4)CC3)ncnc2s1,2.1,1.2,-4.3,-4.1,-2.8,-2.9
O=C(Nc1ccccc1)N1CCCC(CNS(=O)(=O)Cc2ccccc2)C1 (configuration not stated),-2.1,-5.5,-4.0,-4.3,-4.3,-1.5
Cc1ccc(NC(=O)/C(=C\c2ccc([N+](=O)[O-])cc2)NC(=O)c2ccccc2)cc1,0.0,-5.3,-7.8,-9.3,51.7,-7.4
CC(C)(C(=O)Nc1nccs1)c1ccccc1,-24.9,1.7,-3.1,-14.5,-9.4,-4.2
COc1ccccc1NC(=O)COc1ccc(/C=N/NC(=O)CSCc2cc(C)cc(C)c2)cc1,2.7,-6.3,33.7*,33.4,13.6,1.6
S=C(NCC1CCCO1)NC12CC3CC(CC(C3)C1)C2 (configuration not stated),3.7,-9.0,1.8,-7.7,67.8*,-4.1
Cc1ccc(C(=O)NC2CCCc3ccccc32)o1 (configuration not stated),-3.3,11.6,-9.6,0.5,3.6,3.6
COc1cc(CNCCO)cc(Br)c1OCc1ccccc1Cl,-10.7,-4.4,2.0,4.6,78.6*,11.0
CCOC(=O)/C(C#N)=C1\Nc2ccccc2N=C1N(CC(C)C)CC(C)C,-16.7,-6.1,-6.8,2.6,76.3*,-6.3
COc1ccccc1NC(=O)COC(=O)c1ccc([N+](=O)[O-])s1,2.0,-4.5,-6.0,-13.1,95.0*,4.3
C#CCOCCOCCOCCNc1nc(N2CCN(C(=O)C(Cc3ccc(O)cc3)n3cc(C(N)CC(C)C)nn3)CC2)nc(N2CCN(C(=O)C(Cc3cc4ccccc4[nH]3)n3cc(C(N)C(C)CC)nn3)CC2)n1 (configuration not stated),-15.7,-4.2,.,20.1,-22.3,-0.4
Cc1cnc([N+](=O)[O-])n1CCOC(=O)NC(=O)c1ccccc1,1.8,-0.8,0.5,-7.6,-2.5,-3.3
COc1ccccc1OC1=NS(=O)(=O)c2ccccc21,5.5,5.1,-4.0,84.7*,15.7,22.1
CS(=O)(=O)c1ccc2nc(NC(=O)c3ccc(N4C(=O)CCC4=O)cc3)sc2c1,0.6,-9.0,-1.1,2.8,.,7.2
COc1ccc2cc(C)c3nnc(SCC(=O)Nc4nc(-c5ccc(F)cc5)cs4)n3c2c1,-36.8,0.3,23.1,86.3*,9.3,2.5
CCC1CCCCN1CCCNC(=O)c1cc2c(=O)[nH]c3ccccc3c2n1C (configuration not stated),-4.0,2.4,-11.2,-12.2,3.9,3.1
CCCCCCNC(=O)N[C@H](C(=O)NCCC[C@H]1CN2C(=NC[C@H]2C)N1CCC(c1ccccc1)c1ccccc1)C(C)O (some centres not stated),-23.5,.,87.2*,1.4,.,52.6*
S=C1NC2(CCCCC2)Nc2ccccc21,-19.2,5.3,-104.0,-3.6,6.6,1.6
O=C(CSc1nnc2scc(-c3ccccc3)n12)Nc1nsc(-c2ccccc2)n1,2.4,-5.9,44.5*,69.1,-3.5,-7.0
Cc1cccc(NC2=CC(=O)OC(C)C2)c1 (configuration not stated),-3.9,-7.8,-4.7,80.8*,3.3,0.9
CC/C(=C(/CC)c1ccc(O)cc1)c1ccc(O)cc1,10.4,-6.0,-3.7,2.5,76.0*,0.3
CCN(C(=O)COC(=O)c1c(C)c(-c2ccccc2)nc2ccccc12)C1CCS(=O)(=O)C1 (configuration not stated),12.1,-1.5,-9.0,-2.7,.,-11.2
Cc1ccc(/C=C/C2=NN(Cc3ccccc3)C(=O)CC2)cc1,-18.8,-4.4,-5.1,-5.0,-41.2,4.0
Cc1ccc(C(=O)CC(=O)c2cc(Cl)ccc2O)cc1,-10.5,0.6,-1.4,1.6,62.0*,5.8
O=C(Nc1nncs1)c1cccnc1Cl,-14.3,-10.8,-3.6,4.6,-4.2,3.1
C/C(=C\C(=S)Nc1ccccc1)Nc1cccc2ccccc12,-1.5,-2.0,-18.1,-14.2,48.5,0.7
CCOC(=O)C1(S(=O)(=O)c2ccc(Cl)cc2)CCN(Cc2ccc(C)cc2)CC1,-18.1,-1.7,-23.9,-12.3,71.8*,3.1
Cc1ccc(NC(=O)c2ccc(CNc3c(N4CCC(C)CC4)c(=O)c3=O)cc2)cc1,-12.9,-1.8,-5.8,-3.5,.,-10.5
